Measured values pooled from the literature.
Protocols differ between the studies behind these lines.
malE: malE (Escherichia coli, UniProt P0AEX9)
IAPP: Islet amyloid polypeptide (IAPP, Homo sapiens, UniProt P10997)
AMY2: Pancreatic alpha-amylase (AMY2, Sus scrofa, UniProt P00690)

`CC(C)(C)OC(=O)N1CCN(Cc2ccn(Cc3ccc(Cl)cc3)c(=O)c2O)CC1` has an IC50 of 3.35 µM (Lysine-specific demethylase 4D (KDM4D, Homo sapiens, UniProt Q6B0I6); enzyme activity, inhibitor).
`OC[C@@H](O)[C@@H](O[C@H]1O[C@H](CO)[C@@H](O[C@H]2O[C@H](CO)[C@@H](O[C@H]3O[C@H](CO)[C@@H](O)[C@H](O)[C@H]3O)[C@H](O)[C@H]2O)[C@H](O)[C@H]1O)[C@H](O)[C@@H](O)CO` has a Kd of 4.44 µM (malE; binding, ITC).
`CC(=O)Nc1ccc(Nc2nc(-c3sc(N)nc3C)cs2)cc1` has an IC50 of 0.95 µM (Lysyl oxidase homolog 2 (LOXL2, Homo sapiens, UniProt Q9Y4K0); enzyme activity, inhibitor, fluorescence; with preincubation).
The Kd of `COc1ccc(-c2cc(=O)c3c(OC)c(OC)c(OC)c(OC)c3o2)cc1OC` is reported as 2.79 µM (IAPP; binding, ITC).
`CCCc1ccc(O)c(OC)c1` gave an EC50 of > 600 µM (OR8H1 (Homo sapiens, UniProt Q8NGG4); cAMP, agonist, luciferase).
`FC(F)(F)c1ccc(/C=N/N=C/c2ccc(C(F)(F)F)cc2)cc1` has an IC50 of 270 µM (AMY2; enzyme activity, inhibitor).
The Kd of `COc1ccc(-c2cc(=O)c3c(OC)c(OC)c(OC)cc3o2)cc1OC` is reported as 3.06 µM (IAPP; binding, ITC).
With `C[C@H]1O[C@H](O[C@H]2[C@H](O)[C@@H](O)[C@@H](O[C@H]3[C@H](O)[C@@H](O)C(O)O[C@@H]3CO)O[C@@H]2CO)[C@H](O)[C@@H](O)[C@@H]1N[C@H]1C=C(CO)[C@@H](O)[C@H](O)[C@H]1O` (stereo partly drawn) the Kd was 0.36 µM (malE; binding, ITC).
The IC50 of `Clc1ccccc1/C=N/N=C/c1ccccc1Cl` is reported as 478 µM (AMY2; enzyme activity, inhibitor).
